Values after ≈ are worked out from the molar mass of the structure shown.
Legend:
Pseudomonas aeruginosa [1] = experiment: Efficacy on systemic infections after oral administration in mice was determined against Pseudomonas aeruginosa HS-116; format: functional
Outline: (§1)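 Mouse protection test using 4 groups of 10 mice. Mice were infected intraperitoneally with a bacterial suspension slightly above LD100. A single oral dose was given immediately after infection, with four doses, one per group, chosen from in vitro activity. Survival was scored after one week, and ED50 (total mg/kg protecting 50% of mice) was interpolated from group survival rates.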

Bacillus cereus = experiment: Minimum inhibitory concentration (MIC) preventing growth of Bacillus cereus; format: functional
Staphylococcus aureus [2] = experiment: Minimum inhibitory concentration (MIC) preventing growth of […]; format: functional
Escherichia coli [3] = experiment: Efficacy on systemic infections after oral administration in mice was determined against Escherichia coli HM-42; format: functional; outline: as §1
Escherichia coli [4] = experiment: Minimum inhibitory concentration (MIC)preventing growth of Escherichia coli; format: functional
[5] = test system: Staphylococcus epidermidis; experiment: Minimum inhibitory concentration (MIC) preventing growth of Staphylococcus epidermidis; format: functional
Staphylococcus aureus [6] = experiment: Efficacy on systemic infections after oral administration in mice was determined against […] HS-93; format: functional; outline: as §1
Bacillus subtilis = experiment: Minimum inhibitory concentration (MIC) preventing growth of Bacillus subtilis; format: functional
Klebsiella pneumoniae = experiment: Minimum inhibitory concentration (MIC)preventing growth of Klebsiella pneumoniae; format: functional
Enterobacter cloacae = experiment: Minimum inhibitory concentration (MIC)preventing growth of Enterobacter cloacae; format: functional
Proteus vulgaris = experiment: Minimum inhibitory concentration (MIC) preventing growth of Proteus vulgaris; format: functional
Mus musculus = experiment: Blood level after oral administration in mice (50 mg/kg) was determined (area under the concentration-time curve recorded at 0.5, 1, 2, and 4 hour after dosing); format: ADME, organism-based; parameters: dose 50 mg/kg, time < 4 hr, route oral; settings: in vivo
Outline: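 Single oral dose of 50 mg/kg to mice. Blood taken from groups of six mice at 0.5, 1, 2 and 4 h after dosing. Serum levels measured by disk agar diffusion bioassay with Bacillus subtilis ATCC 6633 on Seed Agar, plates incubated 18 h at 37 °C, giving total activity in serum. AUC 0-4 h expressed as μg/mL […].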

Morganella morganii = experiment: Minimum inhibitory concentration (MIC) preventing growth of Morganella morganii; format: functional
Pseudomonas aeruginosa [7] = experiment: Minimum inhibitory concentration (MIC)preventing growth of Pseudomonas aeruginosa; format: functional
Enterococcus faecalis = experiment: Minimum inhibitory concentration (MIC) preventing growth of Streptococcus faecalis ATCC 10541; format: functional

Row | Structure (SMILES) | MIC (Bacillus cereus) [µg/mL] | MIC (Staphylococcus aureus [2]) [µg/mL] | MIC (Escherichia coli [4]) [µg/mL] | MIC [5] [µg/mL] | MIC (Bacillus subtilis) [µg/mL] | MIC (Klebsiella pneumoniae) [µg/mL] | MIC (Enterobacter cloacae) [µg/mL] | MIC (Proteus vulgaris) [µg/mL] | AUC (Mus musculus) [ng·h/mL] | MIC (Morganella morganii) [µg/mL] | MIC (Pseudomonas aeruginosa [7]) [µg/mL] | MIC (Enterococcus faecalis) [µg/mL] | ED50 (Pseudomonas aeruginosa [1]) [mg/kg] | ED50 (Escherichia coli [3]) [mg/kg] | ED50 (Staphylococcus aureus [6]) [mg/kg]
1 | CNC1(C)CN(c2cc3c(cc2F)c(=O)c(C(=O)O)cn3C2CC2)C1 | 0.25 (≈ 0.724 µM) | 0.25 (≈ 0.724 µM) | 0.06 (≈ 0.174 µM) | 0.25 (≈ 0.724 µM) | 0.06 (≈ 0.174 µM) | 0.06 (≈ 0.174 µM) | 0.12 (≈ 0.347 µM) | 0.25 (≈ 0.724 µM) | 8400 | 0.06 (≈ 0.174 µM) | 2 (≈ 5.79 µM) | 1 (≈ 2.9 µM) | 69.8 | 1.9 | 16.5
2 | CCNC1CN(c2cc3c(cc2F)c(=O)c(C(=O)O)cn3C2CC2)C1 | 0.25 (≈ 0.724 µM) | 0.25 (≈ 0.724 µM) | 0.06 (≈ 0.174 µM) | 0.25 (≈ 0.724 µM) | 0.06 (≈ 0.174 µM) | 0.06 (≈ 0.174 µM) | 0.06 (≈ 0.174 µM) | 0.25 (≈ 0.724 µM) | 18100 | 0.5 (≈ 1.45 µM) | 2 (≈ 5.79 µM) | 2 (≈ 5.79 µM) | – | – | –
3 | CN(C)C1(C)CN(c2c(F)cc3c(=O)c(C(=O)O)cn(C4CC4)c3c2F)C1 | 0.25 (≈ 0.662 µM) | 0.25 (≈ 0.662 µM) | 0.12 (≈ 0.318 µM) | 0.25 (≈ 0.662 µM) | 0.06 (≈ 0.159 µM) | 0.25 (≈ 0.662 µM) | 0.12 (≈ 0.318 µM) | 0.5 (≈ 1.32 µM) | – | 0.25 (≈ 0.662 µM) | 2 (≈ 5.3 µM) | 1 (≈ 2.65 µM) | 70.2 | 1.4 | 7.4
4 | CCn1cc(C(=O)O)c(=O)c2cc(F)c(N3CC(C)(N)C3)c(F)c21 | 0.5 (≈ 1.48 µM) | 0.5 (≈ 1.48 µM) | 0.12 (≈ 0.356 µM) | 0.5 (≈ 1.48 µM) | 0.12 (≈ 0.356 µM) | 0.015 (≈ 0.0445 µM) | 0.12 (≈ 0.356 µM) | 1 (≈ 2.96 µM) | – | 0.12 (≈ 0.356 µM) | 2 (≈ 5.93 µM) | 2 (≈ 5.93 µM) | 57.3 | 4.1 | 8.2
5 | CN(C)C1(C)CN(c2cc3c(cc2F)c(=O)c(C(=O)O)cn3C2CC2)C1 | 0.25 (≈ 0.696 µM) | 0.25 (≈ 0.696 µM) | 0.25 (≈ 0.696 µM) | 0.25 (≈ 0.696 µM) | 0.06 (≈ 0.167 µM) | 0.25 (≈ 0.696 µM) | 0.25 (≈ 0.696 µM) | 0.5 (≈ 1.39 µM) | – | 0.25 (≈ 0.696 µM) | 4 (≈ 11.1 µM) | 2 (≈ 5.56 µM) | 296 | 2.7 | 16.1
6 | CCNC1CN(c2c(F)cc3c(=O)c(C(=O)O)cn(C4CC4)c3c2F)C1 | 0.25 (≈ 0.688 µM) | 0.25 (≈ 0.688 µM) | 0.06 (≈ 0.165 µM) | 0.25 (≈ 0.688 µM) | 0.06 (≈ 0.165 µM) | 0.06 (≈ 0.165 µM) | 0.06 (≈ 0.165 µM) | 0.25 (≈ 0.688 µM) | 38200 | 0.06 (≈ 0.165 µM) | 2 (≈ 5.5 µM) | 1 (≈ 2.75 µM) | 89 | 1.1 | 16.6
7 | CNC1CN(c2c(F)cc3c(=O)c(C(=O)O)cn(C4CC4)c3c2F)C1 | 0.25 (≈ 0.716 µM) | 0.25 (≈ 0.716 µM) | 0.03 (≈ 0.0859 µM) | 0.12 (≈ 0.344 µM) | 0.06 (≈ 0.172 µM) | 0.03 (≈ 0.0859 µM) | 0.03 (≈ 0.0859 µM) | 0.5 (≈ 1.43 µM) | 32700 | 0.06 (≈ 0.172 µM) | 0.5 (≈ 1.43 µM) | 1 (≈ 2.86 µM) | 28.5 | 1.5 | 10.6
8 | CC1(N)CN(c2c(F)cc3c(=O)c(C(=O)O)cn(-c4ccc(F)cc4)c3c2F)C1 | 0.12 (≈ 0.298 µM) | 0.12 (≈ 0.298 µM) | 0.25 (≈ 0.62 µM) | 0.12 (≈ 0.298 µM) | 0.12 (≈ 0.298 µM) | 0.015 (≈ 0.0372 µM) | 0.25 (≈ 0.62 µM) | 1 (≈ 2.48 µM) | – | 0.25 (≈ 0.62 µM) | 2 (≈ 4.96 µM) | 2 (≈ 4.96 µM) | 159 | 3.2 | 10.9
9 | CCNCC1CN(c2cc3c(cc2F)c(=O)c(C(=O)O)cn3C2CC2)C1 | 0.5 (≈ 1.39 µM) | 0.5 (≈ 1.39 µM) | 0.25 (≈ 0.696 µM) | 1 (≈ 2.78 µM) | 0.06 (≈ 0.167 µM) | 0.06 (≈ 0.167 µM) | 0.12 (≈ 0.334 µM) | 1 (≈ 2.78 µM) | 0 | 0.5 (≈ 1.39 µM) | 4 (≈ 11.1 µM) | 4 (≈ 11.1 µM) | – | – | –
10 | NCC1CN(c2cc3c(cc2F)c(=O)c(C(=O)O)cn3C2CC2)C1 | 0.25 (≈ 0.754 µM) | 0.5 (≈ 1.51 µM) | 0.12 (≈ 0.362 µM) | 0.25 (≈ 0.754 µM) | 0.12 (≈ 0.362 µM) | 0.12 (≈ 0.362 µM) | 0.25 (≈ 0.754 µM) | 1 (≈ 3.02 µM) | 0 | 0.12 (≈ 0.362 µM) | 1 (≈ 3.02 µM) | 0.5 (≈ 1.51 µM) | – | – | –
11 | CC1(N)CN(c2c(F)cc3c(=O)c(C(=O)O)cn(C4CC4)c3c2F)C1 | 0.12 (≈ 0.344 µM) | 0.12 (≈ 0.344 µM) | 0.06 (≈ 0.172 µM) | 0.12 (≈ 0.344 µM) | 0.03 (≈ 0.0859 µM) | 0.03 (≈ 0.0859 µM) | 0.06 (≈ 0.172 µM) | 0.25 (≈ 0.716 µM) | 20000 | 0.12 (≈ 0.344 µM) | 0.5 (≈ 1.43 µM) | 0.5 (≈ 1.43 µM) | 65.7 | 3.1 | 13

Further compounds by falling MIC (Bacillus cereus), results first:

Row | MIC (Bacillus cereus) [µg/mL] | MIC (Staphylococcus aureus [2]) [µg/mL] | MIC (Escherichia coli [4]) [µg/mL] | MIC [5] [µg/mL] | MIC (Bacillus subtilis) [µg/mL] | MIC (Klebsiella pneumoniae) [µg/mL] | MIC (Enterobacter cloacae) [µg/mL] | MIC (Proteus vulgaris) [µg/mL] | AUC (Mus musculus) [ng·h/mL] | MIC (Morganella morganii) [µg/mL] | MIC (Pseudomonas aeruginosa [7]) [µg/mL] | MIC (Enterococcus faecalis) [µg/mL] | Structure (SMILES) | ED50 (Pseudomonas aeruginosa [1]) [mg/kg] | ED50 (Escherichia coli [3]) [mg/kg] | ED50 (Staphylococcus aureus [6]) [mg/kg]
12 | 0.12 (≈ 0.344 µM) | 0.12 (≈ 0.344 µM) | 0.25 (≈ 0.716 µM) | 0.12 (≈ 0.344 µM) | 0.06 (≈ 0.172 µM) | 0.25 (≈ 0.716 µM) | 0.25 (≈ 0.716 µM) | 1 (≈ 2.86 µM) | 1700 | 0.25 (≈ 0.716 µM) | 2 (≈ 5.73 µM) | 0.12 (≈ 0.344 µM) | NCC1CN(c2c(F)cc3c(=O)c(C(=O)O)cn(C4CC4)c3c2F)C1 | – | – | –
13 | 0.12 (≈ 0.362 µM) | 0.25 (≈ 0.754 µM) | 0.03 (≈ 0.0905 µM) | 0.12 (≈ 0.362 µM) | 0.03 (≈ 0.0905 µM) | 0.03 (≈ 0.0905 µM) | 0.03 (≈ 0.0905 µM) | 0.25 (≈ 0.754 µM) | 4200 | 0.03 (≈ 0.0905 µM) | 0.5 (≈ 1.51 µM) | 1 (≈ 3.02 µM) | CNC1CN(c2cc3c(cc2F)c(=O)c(C(=O)O)cn3C2CC2)C1 | 145 | 3.8 | 36.3
14 | 0.12 (≈ 0.362 µM) | 0.12 (≈ 0.362 µM) | 0.06 (≈ 0.181 µM) | 0.12 (≈ 0.362 µM) | 0.06 (≈ 0.181 µM) | 0.12 (≈ 0.362 µM) | 0.12 (≈ 0.362 µM) | 0.06 (≈ 0.181 µM) | 7000 | 0.06 (≈ 0.181 µM) | 0.5 (≈ 1.51 µM) | 0.5 (≈ 1.51 µM) | CC1(N)CN(c2cc3c(cc2F)c(=O)c(C(=O)O)cn3C2CC2)C1 | 62.2 | 2.7 | 36.1
15 | 0.12 (≈ 0.358 µM) | 0.12 (≈ 0.358 µM) | 0.03 (≈ 0.0895 µM) | 0.12 (≈ 0.358 µM) | 0.03 (≈ 0.0895 µM) | 0.03 (≈ 0.0895 µM) | 0.06 (≈ 0.179 µM) | 0.12 (≈ 0.358 µM) | 23000 | 0.03 (≈ 0.0895 µM) | 0.5 (≈ 1.49 µM) | 0.25 (≈ 0.746 µM) | NC1CN(c2c(F)cc3c(=O)c(C(=O)O)cn(C4CC4)c3c2F)C1 | 141 | 2.4 | 16.2
16 | 0.06 (≈ 0.165 µM) | 0.06 (≈ 0.165 µM) | 0.015 (≈ 0.0412 µM) | 0.06 (≈ 0.165 µM) | 0.015 (≈ 0.0412 µM) | 0.015 (≈ 0.0412 µM) | 0.015 (≈ 0.0412 µM) | 0.12 (≈ 0.329 µM) | – | 0.015 (≈ 0.0412 µM) | 0.5 (≈ 1.37 µM) | 0.25 (≈ 0.686 µM) | CC1(N)CN(c2c(F)c(N)c3c(=O)c(C(=O)O)cn(C4CC4)c3c2F)C1 | 71 | 3.3 | 7.2
17 | 0.06 (≈ 0.143 µM) | 0.06 (≈ 0.143 µM) | 0.03 (≈ 0.0715 µM) | 0.06 (≈ 0.143 µM) | 0.015 (≈ 0.0357 µM) | 0.03 (≈ 0.0715 µM) | 0.06 (≈ 0.143 µM) | 0.12 (≈ 0.286 µM) | – | 0.12 (≈ 0.286 µM) | 0.5 (≈ 1.19 µM) | 0.25 (≈ 0.596 µM) | CC1(N)CN(c2c(F)cc3c(=O)c(C(=O)O)cn(-c4ccc(F)cc4)c3c2Cl)C1 | 54.9 | 0.4 | 1.1

— ChEMBL document CHEMBL1126625, “7-Azetidinylquinolones as antibacterial agents. Synthesis and structure-activity relationships” (J Med Chem, 1993)
